Here are results for one compound from article PMC2939729 (Cancer cell, 2010).

The target in one assay is T1, DCAMKL2 (Homo sapiens, UniProt Q8N568).
T1 sequence (Q8N568 1-766): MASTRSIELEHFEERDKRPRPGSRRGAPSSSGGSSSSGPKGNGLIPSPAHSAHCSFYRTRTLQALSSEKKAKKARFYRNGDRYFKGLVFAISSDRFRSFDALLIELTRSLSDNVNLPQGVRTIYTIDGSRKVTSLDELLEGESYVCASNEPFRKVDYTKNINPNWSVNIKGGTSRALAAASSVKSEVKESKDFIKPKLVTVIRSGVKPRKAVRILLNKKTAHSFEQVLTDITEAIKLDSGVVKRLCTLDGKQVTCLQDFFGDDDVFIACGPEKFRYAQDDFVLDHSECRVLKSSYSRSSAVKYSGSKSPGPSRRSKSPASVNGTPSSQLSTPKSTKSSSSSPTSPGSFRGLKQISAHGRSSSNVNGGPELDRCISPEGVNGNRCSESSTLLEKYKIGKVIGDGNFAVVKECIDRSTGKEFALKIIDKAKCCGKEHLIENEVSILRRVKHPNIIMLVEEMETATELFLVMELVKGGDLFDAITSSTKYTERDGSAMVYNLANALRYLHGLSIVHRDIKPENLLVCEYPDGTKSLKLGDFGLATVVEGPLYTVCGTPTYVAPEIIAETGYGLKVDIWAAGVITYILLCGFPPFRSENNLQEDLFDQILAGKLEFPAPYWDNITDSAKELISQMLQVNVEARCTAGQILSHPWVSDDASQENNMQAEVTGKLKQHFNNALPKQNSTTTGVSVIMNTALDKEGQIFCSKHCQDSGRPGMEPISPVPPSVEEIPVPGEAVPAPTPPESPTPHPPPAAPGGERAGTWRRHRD
The assay is described as follows: in vitro ATP-site competition binding assay, panel of 402 kinases. Conditions: 10 μM inhibitor.

The next assay addresses T2, MEK5 (Homo sapiens, UniProt Q13163).
T2 sequence (Q13163 1-448): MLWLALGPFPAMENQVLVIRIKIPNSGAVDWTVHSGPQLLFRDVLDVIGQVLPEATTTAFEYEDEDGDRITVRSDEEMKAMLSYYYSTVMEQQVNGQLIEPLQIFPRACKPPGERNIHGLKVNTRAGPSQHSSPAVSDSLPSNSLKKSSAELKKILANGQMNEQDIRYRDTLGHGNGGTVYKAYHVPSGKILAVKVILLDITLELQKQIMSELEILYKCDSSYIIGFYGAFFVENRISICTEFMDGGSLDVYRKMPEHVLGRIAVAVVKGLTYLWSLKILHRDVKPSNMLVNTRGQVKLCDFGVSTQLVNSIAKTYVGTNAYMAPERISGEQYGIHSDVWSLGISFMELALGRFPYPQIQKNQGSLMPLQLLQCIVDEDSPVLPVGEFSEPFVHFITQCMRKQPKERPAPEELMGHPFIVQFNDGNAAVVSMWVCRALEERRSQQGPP
The assay is described as follows: KiNativ profiling in HeLa cell lysates. In kind it is binding. The following applies: at up to 50 μM. The procedure, abridged:
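HeLa lysates (5 mg/mL total protein) were preincubated 15 min with test compound at 50, 10, 2, 0.8 or 0 μM. ATP or ADP acylphosphate probe was then added (5 μM final) for 10 min, and the reaction was stopped with urea and processed for MS. Each kinase signal came from up to four fragment ions of its peptide-probe conjugate. % inhibition was taken against untreated lysate, with duplicate reactions.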

For assay [1], the target named is T3, BMK1 (Homo sapiens, UniProt Q13164). The assay is described as follows: EGF-induced BMK1 activation in HeLa cells. The following applies: 1 μM compound for one hour, EGF 17 min. In kind it is cell-based.
Target sequence in this assay (Q13164 whole entry): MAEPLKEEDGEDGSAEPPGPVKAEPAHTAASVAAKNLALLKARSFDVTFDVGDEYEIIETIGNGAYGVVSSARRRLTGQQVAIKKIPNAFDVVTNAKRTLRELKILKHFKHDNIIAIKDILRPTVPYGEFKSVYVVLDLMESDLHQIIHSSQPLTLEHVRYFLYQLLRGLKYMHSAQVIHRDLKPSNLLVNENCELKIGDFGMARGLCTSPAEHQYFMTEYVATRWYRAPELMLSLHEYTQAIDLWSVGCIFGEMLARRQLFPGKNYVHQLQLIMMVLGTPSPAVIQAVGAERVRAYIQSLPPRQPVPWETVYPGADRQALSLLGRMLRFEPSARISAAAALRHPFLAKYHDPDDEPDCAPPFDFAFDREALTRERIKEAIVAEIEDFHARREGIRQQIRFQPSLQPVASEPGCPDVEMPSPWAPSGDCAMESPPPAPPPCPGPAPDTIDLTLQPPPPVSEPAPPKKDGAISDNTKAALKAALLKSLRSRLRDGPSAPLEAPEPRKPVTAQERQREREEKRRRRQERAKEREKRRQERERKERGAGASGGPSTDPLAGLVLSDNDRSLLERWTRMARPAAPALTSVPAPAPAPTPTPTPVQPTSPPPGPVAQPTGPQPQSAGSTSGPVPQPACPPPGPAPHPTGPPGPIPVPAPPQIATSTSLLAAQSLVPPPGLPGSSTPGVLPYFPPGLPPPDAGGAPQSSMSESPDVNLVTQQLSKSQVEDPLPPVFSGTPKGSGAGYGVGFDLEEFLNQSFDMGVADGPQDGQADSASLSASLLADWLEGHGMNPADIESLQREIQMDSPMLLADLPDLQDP
In assay [2] the target is T3, BMK1. The assay is described as follows: in vitro kinase assay of BMK1 immunoprecipitated from HEK293 cells. In kind it is biochemical. Conditions: BMK1 immunoprecipitated from HEK293 co-transfected with MEK5D and BMK1.
Target sequence in this assay (Q13164 whole entry, species assumed): as the sequence (Q13164 whole entry) above
Assay [3] has as its system BMK1-dependent transactivating activity of MEF2C. Nature of the assay: Trans-reporter assay of BMK1-dependent MEF2C transactivating activity in HEK293. The following applies: HEK293, 5 μM for 16 hr, luciferase. Type of assay: cell-based.
The next assay deals with cancer cell lines. The assay is described as follows: Proliferation of a wide variety of cancer cell lines. Type of assay: cell-based.

In the case of `CCOc1cc(N2CCC(O)CC2)ccc1Nc1ncc2c(n1)N(C)c1ccccc1C(=O)N2C` [XMD8-92], at DCAMKL2, the “displacement by XMD8-92” value is recorded as “greater than 90%”. For the same compound, on MEK5, the “inhibition of MEK5” value is given as “not significantly inhibited”. Also, the “Growth factor-induced activation of cellular BMK1” value at BMK1 [1] is given as “effectively blocked”. Moreover, the “BMK1 activity in in vitro kinase assays” value at BMK1 [2] was “significantly reduced”. Also, in assay [3], the “BMK1-dependent transactivating activity of MEF2C” value is “dramatically reduced”. Moreover, in the assay with cancer cell lines, the effect on proliferation result is “inhibitory effect”.
